# Screening results as filed in PubChem BioAssay.
# Only some compounds are listed: those with a hit (about 1.5% of all), similar ones and a draw of the others.
# EBI2 antag = EBI2 (human) antagonism. P32249. EBI2 beta-arrestin recruitment, luminescence, 7a,25-OHC stimulated. inhibition, % at 5 µM. hit rate 0.81% among 360,000. AID 651636; in the data active = inhibition above about 38%;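 also: enzyme fragment complementation signal reports receptor beta-arrestin coupling in cells; 0% = agonist plus DMSO wells and 100% = wells without agonist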
# Target sequence (P32249 whole entry, looked up, the tested form may be a part): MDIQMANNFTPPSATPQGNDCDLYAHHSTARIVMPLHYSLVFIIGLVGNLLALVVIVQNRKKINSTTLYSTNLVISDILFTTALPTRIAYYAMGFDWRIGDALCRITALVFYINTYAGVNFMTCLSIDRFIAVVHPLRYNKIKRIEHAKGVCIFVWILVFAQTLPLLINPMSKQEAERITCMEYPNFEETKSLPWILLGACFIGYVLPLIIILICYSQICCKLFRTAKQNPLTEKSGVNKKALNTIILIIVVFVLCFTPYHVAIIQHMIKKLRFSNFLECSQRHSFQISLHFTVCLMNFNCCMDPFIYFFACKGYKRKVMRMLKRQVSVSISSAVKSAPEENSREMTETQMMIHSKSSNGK
# CCR6 antag = antagonists of human CCR6 receptor; hit rate 0.49% among 340,000; AID 493098; P51684; CHO-K1 CCR6 PathHunter beta-arrestin, luminescence, CCL20-stimulated; inhibition, % at 20 µM;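 active = compounds whose inhibition of the agonist-driven luminescence signal at 20 µM reaches about 50%, limit read from the data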;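 also: cells stimulated with CCL20 at 14 nM final; plate controls were DMSO with CCL20 for no effect and DMSO without agonist for full effect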
# CXCR6 inh = inhibitors of human CXCR6 receptor; O00574; CHO-K1 PathHunter CXCR6 beta-arrestin, luminescence; inhibition, % at 20 µM; hit rate 0.36% among 360,000; AID 602244; in the data active = inhibition above about 34%, passing the limit was not always enough;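 also: antagonist mode with CXCL16 agonist at 10 nM final; 0% = 10 nM CXCL16 with DMSO and 100% = unstimulated wells without agonist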
# APJ agonist = activates the human apelin receptor APJ; CHO-K1 APJ PathHunter beta-arrestin, luminescence; 0% DMSO wells, 100% apelin; activation, % at 20 µM; hit rate 0.11% among 330,000;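 active = activation more than six SD over the plate average, tested at 20 µM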;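 also: 0% = DMSO alone and 100% = apelin-13 at 10 nM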
# Target sequence (P35414 whole entry, looked up): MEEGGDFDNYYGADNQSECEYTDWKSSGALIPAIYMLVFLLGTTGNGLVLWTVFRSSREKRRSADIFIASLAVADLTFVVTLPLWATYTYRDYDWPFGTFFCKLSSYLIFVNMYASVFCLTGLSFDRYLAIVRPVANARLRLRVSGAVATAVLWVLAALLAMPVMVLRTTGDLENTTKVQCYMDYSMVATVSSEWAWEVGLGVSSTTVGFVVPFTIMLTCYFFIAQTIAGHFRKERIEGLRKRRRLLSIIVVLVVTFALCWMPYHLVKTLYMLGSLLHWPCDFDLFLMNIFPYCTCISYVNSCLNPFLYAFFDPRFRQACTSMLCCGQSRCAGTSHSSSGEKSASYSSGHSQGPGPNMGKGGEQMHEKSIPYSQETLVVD
#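 Assay system: engineered CHO-K1 APJ arrestin reporter cells; Amount: 1000 CHO-K1 reporter cells seeded per well; Dosing: one dose, 20 µM compound, 1% DMSO; Times: compound stimulation 90 min at 25 °C, detection 60 min; Measured by: luminescent beta-gal fragment complementation, chemiluminescent substrate; Read-out: APJ–arrestin association signal; Controls: DMSO vs Apelin-13 10 nM.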
# APJ antag = antagonists of human APJ apelin receptor; inhibition, % at 20 µM; CHO-K1 APJ beta-arrestin complementation, luminescence; hit rate 0.32% among 330,000; AID 2521;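 active = inhibition above about 40% at 20 µM, limit read from the data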;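 also: cells challenged with 10 nM apelin-13 agonist together with compound; plate controls were apelin-13 plus DMSO wells for no effect and DMSO wells lacking apelin-13 for full effect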
# APJ ag conf = APJ receptor agonism confirmation. hit rate 10% among 310. AID 2764. activation, % at 20 µM. shares compounds with APJ agonist. CHO-K1 APJ PathHunter beta-arrestin, luminescence;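 active = activation above 40%, taking the highest of four retests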;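 also: plate controls were DMSO wells for no effect and apelin-13 at 10 nM for full effect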
# APJ antag confirm = APJ receptor antagonism confirmation; shares compounds with APJ antag; APJ beta-arrestin recruitment, luminescence, antagonist mode; inhibition, % at 20 µM; hit rate 66% among 950; AID 2766; in the data active = inhibition above about 50%
# CXCR6 confirm = CXCR6 antagonism confirmation, single concentration; shares compounds with CXCR6 inh; CHO-K1 CXCR6 PathHunter beta-arrestin, luminescence; inhibition, % at 20 µM; hit rate 65% among 700; AID 602409;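 active = mean inhibition over four retests above 40%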;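 also: receptor stimulated with 10 nM CXCL16 agonist; beta-galactosidase fragment complementation upon beta-arrestin recruitment to receptor; plate controls were CXCL16 plus DMSO for no effect and DMSO without CXCL16 for full effect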
# EBI2 conf = confirmation of human EBI2 receptor antagonists | shares compounds with EBI2 antag | EBI2 beta-arrestin luminescence, 7a,25-OHC antagonism | inhibition, % at 5 µM | hit rate 29% among 2,400;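 active = inhibition of at least 50%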
# EBI2 agonist = activates EBI2, counter-screen for EBI2 antagonists. shares compounds with EBI2 antag. EBI2-expressing cells, agonist mode, luminescence, 60 min; 0% vehicle, 100% 7α,25-dihydroxycholesterol control. activation, % at 5 µM. 2,400 tested, under 10 active. AID 652000;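 active = activation of at least 50%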
# bGal counter = inhibits E. coli beta-galactosidase, counter-screen for EBI2 antagonists | shares compounds with EBI2 antag | purified beta-galactosidase, luminescent Galacton Star, 15 min | inhibition, % at 5 µM | hit rate 1% among 2,400;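 active = replicate-average signal at least 3 plate SD below neutral wells, shown as high inhibition, flagging enzyme-inhibiting false positives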;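 also: 0% = DMSO wells with enzyme and 100% = wells lacking enzyme; higher means stronger loss of beta-gal luminescence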
# Numbers without * were called inactive; nt = no result given.
SMILES,EBI2 antag,CCR6 antag,CXCR6 inh,APJ agonist,APJ antag,APJ antag confirm,others
CC1=C(C(=O)N2CCCCCC2)CC(CC(=O)NCC2CCCCC2)C(=O)N1Cc1ccc(F)cc1 (stereo not given),19.3,nt,3.3,nt,nt,nt,
CC1(C(=O)NCCC(F)(F)F)Cc2c(-c3ccccc3)ccnc2O1 (stereo not given),-8.5,nt,-7.0,nt,nt,nt,
Cc1c(Cl)sn(-c2ccc(Cl)cc2)c1=O,69.8*,91.9*,74.5*,25.6*,38.3,nt,APJ ag conf=26.3;CXCR6 confirm=94.5*
COc1cccc(C(C(=O)NC(C)(C)C)N(C(=O)CCC(=O)Nc2cc(C)on2)C(C)C)c1OC (stereo not given),-0.3,-5.7,46.9*,-2.5,3.8,nt,CXCR6 confirm=7.3
OC[C@@H]1CN(Cc2cccs2)C[C@H](n2cnc3c(NCc4ccc(F)cc4)ncnc32)O1,-2.4,nt,3.8,nt,nt,nt,
O=C(COC(=O)C1CCN(S(=O)(=O)c2cccs2)CC1)c1cc2ccccc2o1,14.9,74.4*,34.3*,-11.7,36.6,nt,CXCR6 confirm=41.8*
Cc1cccc(NC(=O)CN2C(=O)N/C(=C/c3ccc(C)o3)C2=O)c1,-4.7,16.8,-5.3,nt,nt,nt,
CC1(C(=O)NS(=O)(=O)c2ccc(C#N)cc2)CCN1C(=O)Cc1ccc(-c2ccccc2)cc1 (stereo not given),-8.0,nt,-0.6,nt,nt,nt,
O=C(NCCc1ccccc1)c1ccc(CS(=O)Cc2cccc(Cl)c2)o1 (stereo not given),23.2,11.7,2.3,-0.7,11.3,nt,
COc1ccc(OC)c2sc(N(CCCN(C)C)C(=O)c3ccc(S(=O)(=O)N4CCc5ccccc5C4)cc3)nc12,nt,nt,nt,44.7*,-59.4,nt,APJ ag conf=21.7
NC(=O)c1cnc(Cc2c[nH]c3ccccc23)c(I)c1,-1.2,nt,-6.9,nt,nt,nt,
Cc1cc(C)cc(C(=O)NCC(=O)OCC(=O)NC2CC2)c1,-9.4,-5.2,-6.3,-2.0,7.3,nt,
CCc1ccc(NC(=S)Nc2cccc3cnccc23)cc1,50.4*,15.1,-4.9,15.0*,-113.1,nt,APJ ag conf=-0.5;EBI2 conf=9.4;EBI2 agonist=-0.4;bGal counter=-3.4
Clc1ccc(N2O[C@H]3C=C[C@@H]2C3)nc1,-8.0,nt,-6.8,nt,nt,nt,
O=C(Nc1ccc(N2CCN(C(=O)c3cccs3)CC2)cc1)c1ccc([N+](=O)[O-])o1,13.1,nt,-0.2,29.4*,-94.4,nt,APJ ag conf=5.9
Cc1ccc2nc3sc(C(=O)N4CCCc5ccccc54)c(N)c3cc2c1,53.8*,18.8,-3.4,-13.3,75.9*,-8.2,EBI2 conf=54.9*;EBI2 agonist=-0.1;bGal counter=10.3
CCn1cc(/C=C(\NC(=O)c2ccccc2OC)C(=O)NCCN2CCOCC2)c2ccccc21,-6.0,nt,-5.5,nt,nt,nt,
C/C(=N\NC(=O)C(C)Oc1ccc([N+](=O)[O-])cc1)c1ccccn1 (stereo not given),15.3,77.1*,74.5*,-12.0,55.7*,73.1*,CXCR6 confirm=90.3*
Cc1ccsc1CN(C)CC(=O)N(C)CC(=O)Nc1c(Cl)cccc1Cl,-10.3,nt,6.6,nt,nt,nt,
C/C(=N\NC(=O)c1ccc(F)cc1)c1ccccn1,64.1*,80.2*,71.6*,-11.1,60.2*,87.2*,CXCR6 confirm=85.7*;EBI2 conf=84.0*;EBI2 agonist=-2.1;bGal counter=-9.9
CCCN(CCC)Cc1c(C(=O)N/N=C/c2c[nH]c3ccccc23)nnn1-c1nonc1N,7.1,-5.4,-5.7,-0.4,-6.2,nt,
O=C(N/N=C(\c1ccccc1)c1cccnc1)c1cccc(F)c1,20.8,100.8*,83.1*,-17.5,69.7*,88.2*,CXCR6 confirm=94.4*
O=[N+]([O-])c1c(Nc2ccc(O)cc2)cc(Cl)c2nonc12,94.5*,106.8*,107.4*,-14.3,95.8*,126.1*,CXCR6 confirm=109.3*
COc1ccc(-c2cc(CNc3nc(NCc4ccccc4OC)nc4ccsc34)on2)cc1,-2.4,nt,6.1,nt,nt,nt,
O=[N+]([O-])c1ccc(N/N=C/c2c[nH]c3ccccc23)c(S(=O)(=O)Nc2ccc(Cl)cc2)c1,26.5,45.8,35.4,-8.1,44.1*,91.4*,
SMILES,EBI2 antag,CCR6 antag,CXCR6 inh,APJ agonist,APJ antag,APJ antag confirm,others
O=C(c1cc(C2CCCCN2S(=O)(=O)c2ccc(F)cc2F)on1)N1CCOCC1 (stereo not given),-6.1,nt,5.1,nt,nt,nt,
CCc1ccc(S(=O)(=O)/N=C2\C=C(Nc3cccc(C(=O)O)c3)C(=O)c3ccccc32)cc1,-2.3,45.4,18.3,-1.8,0.9,nt,
CCC(=O)N1CCC1(C)C(=O)Nc1ccc(OC)c(OC)c1 (stereo not given),2.4,nt,0.0,nt,nt,nt,
Cc1ccc(N=Nc2c(=O)[nH]n3c(=O)cc(C)[nH]c23)cc1,-0.4,27.0,17.0,-6.6,42.9*,61.8*,
COc1ccc(CN2C(=O)CN(S(C)(=O)=O)CC2(C)C(=O)Nc2c(C)cccc2C)cc1OC (stereo not given),-0.6,nt,nt,nt,nt,nt,
Cc1cccc(NC(=S)NNc2ncc(C(F)(F)F)cc2Cl)c1,22.0,90.6*,52.3*,-2.3,53.6*,89.3*,CXCR6 confirm=52.5*
C[C@@H]1CN([C@H](C)CO)S(=O)(=O)c2ccc(C#Cc3ccccc3)cc2O[C@H]1CN(C)C(=O)Nc1ccc2c(c1)OCO2,33.1,nt,3.5,nt,nt,nt,
O=C(COc1ccccc1[N+](=O)[O-])Nc1ccc(N2CCN(C(=O)c3cccs3)CC2)cc1,-25.9,-17.4,2.9,16.5*,-19.5,nt,APJ ag conf=23.7
O=C1/C(=C\c2ccccc2)CCC/C1=C/c1ccccc1,-8.3,14.7,2.8,nt,nt,nt,
CC1=C(C)/C(=N\OS(=O)(=O)c2ccccc2)C=CC1=O,15.8,87.0*,50.6*,41.2*,38.1,nt,APJ ag conf=32.9
C/C(=N\NC(=O)c1cc2ccccc2cc1O)c1ccccn1,50.5*,19.9,17.9,-19.6,44.1*,29.7,EBI2 conf=75.5*;EBI2 agonist=-2.2;bGal counter=-1.9
O=C(C(=O)N1CCC(Cc2ccccc2)CC1)c1ccccc1,0.8,nt,nt,nt,nt,nt,
Cc1ccc(C(C[N+](=O)[O-])Sc2ccc(N)cc2)cc1 (stereo not given),-28.9,51.7*,53.1*,0.5,46.4*,73.8*,
O=C(Cn1nnc2ccccc21)OCC(=O)c1ccccc1,-5.5,-33.6,-7.9,-3.5,36.1,nt,
COc1cc(/C=C2\CCC(C3CCCC3)C2=O)cc(OC)c1OC (stereo not given),-42.1,3.9,6.5,-2.5,-2.5,nt,
